Reference: ChEMBL document CHEMBL1153139, “CD4 mimics targeting the mechanism of HIV entry” (Bioorg Med Chem Lett, 2010)
The source made the active and inactive calls. The calls are words filed in the database; no cut-off is given here.

What was measured:
[1] = test system: Human immunodeficiency virus 1; test: Antiviral activity against HIV1 3B laboratory isolate assessed as inhibition of virus-induced cytopathogenicity by MTT assay; format: functional, organism-based; conditions: Human immunodeficiency virus 1, 3B
In short: (§1)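 Infection of PM1/CCR5 cells; tropism/subtype of each strain: IIIB X4 Sub B, 89.6 dual Sub B, KYAG and fTOI R5 Sub B (primary isolates). Viability read by MTT. […] Means of at least three experiments; tested up to 100 uM.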

[2] = test system: Human immunodeficiency virus 1; test: Antiviral activity against HIV1 89.6 laboratory isolate assessed as inhibition of virus-induced cytopathogenicity by MTT assay; format: functional, organism-based; conditions: Human immunodeficiency virus 1, isolate 89.6; in short: as §1
[3] = test system: Human immunodeficiency virus 1; test: Antiviral activity against HIV1 fTOI primary isolate assessed as inhibition of virus-induced cytopathogenicity by MTT assay; format: functional, organism-based; conditions: Human immunodeficiency virus 1, fTOI; in short: as §1
[4] = test system: Human immunodeficiency virus 1; test: Antiviral activity against HIV1 KYAG primary isolate assessed as inhibition of virus-induced cytopathogenicity by MTT assay; format: functional, organism-based; conditions: Human immunodeficiency virus 1, KYAG; in short: as §1
[5] = Cytotoxicity against mock-infected CCR5 expressing human PM1 cells by MTT assay; format: cell-based
PM1 = test: Inhibition of gp120 binding to CD4 in HIV1 JR-FL infected human PM1 cells assessed as binding of anti-envelope CD4-induced monoclonal antibody 4C11 to envelope expressing cell surface at 100 uM pretreated 15 mins before 4C11 addition by FACS analysis; format: cell-based; conditions: Human immunodeficiency virus 1
In short: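 PM1 cells chronically infected with JR-FL (R5, Sub B) preincubated 15 min with compound at 100 uM (sCD4 11 nM as reference), then anti-HIV-1 mAb 4C11 at 4 °C for 15 min. After PBS wash, stained with FITC goat anti-human IgG; flow cytometry on gated PM1 cells, anti-CD19 control antibody; read as 4C11 mean fluorescence intensity. Minimum two independent experiments.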

[6] = Inhibition of HIV1 gp120 binding to CD4; set-up: species or system Human immunodeficiency virus 1

| Compound | IC50 [1] | IC50 [2] | IC50 [3] | IC50 [4] | CC50 [5] | Activity (PM1) | Kd [6] |
| --- | --- | --- | --- | --- | --- | --- | --- |
| CC1(C)CC(NC(=O)C(=O)Nc2ccccc2)CC(C)(C)N1 | > 100 µM | > 100 µM | 81 µM | > 100 µM | 350 µM | inactive | – |
| CC1(C)CC(NC(=O)C(=O)Nc2ccc([N+](=O)[O-])cc2)CC(C)(C)N1 | – | 42 µM | – | – | 230 µM | – | – |
| Cc1ccc(NC(=O)C(=O)NC2CC(C)(C)NC(C)(C)C2)cc1 | 23 µM | 41 µM | 16 µM | 51 µM | – | Active | – |
| CC1(C)CC(NC(=O)C(=O)Nc2ccc(C(F)(F)F)cc2)CC(C)(C)N1 | – | 27 µM | – | – | 72 µM | – | – |
| CC1(C)CC(NC(=O)C(=O)Nc2ccc(Cl)cc2)CC(C)(C)N1 | 8 µM | 10 µM | 5 µM | > 30 µM | 170 µM | Active | – |
| CC1(C)CC(NC(=O)C(=O)Nc2ccc(Br)cc2)CC(C)(C)N1 | 4 µM | 9 µM | – | – | 150 µM | – | 2.2 µM |
| CC1(C)CC(NC(=O)C(=O)Nc2ccc(F)cc2)CC(C)(C)N1 | 61 µM | 81 µM | – | > 100 µM | 320 µM | – | – |
| COc1ccc(NC(=O)C(=O)NC2CC(C)(C)NC(C)(C)C2)cc1 | > 100 µM | > 100 µM | – | > 100 µM | 340 µM | – | – |
